# Measurements as given in ChEMBL document CHEMBL3352181, “Novel phenyl and pyridyl substituted derivatives of isoindolines: Synthesis, antitumor activity and DNA binding features” (Eur J Med Chem, 2014).
# Active and inactive are the calls of the source. The rule behind the calls is not given here.
# How the values were obtained:
# [1] = system: Nucleic Acid; assay: Induction of DNA intercalation in supercoiled pUC19 DNA in presence of human topoisomerase 1 assessed as effect on topoisomerase 1-mediated DNA relaxation at 5 to 50 uM by agarose gel electrophoresis; assay type: nucleic-acid assay; details: Escherichia coli
# Summary of the method: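 Supercoiled pUC19 incubated with human topoisomerase I and graded compound concentrations. Stopped with SDS/proteinase K. DNA forms resolved on 1% agarose in TBE, 2 h at 120 V, stained post-run with ethidium bromide and viewed under UV. Camptothecin was the topo I poison control.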
# [2] = system: HepG2; assay: Induction of cell cycle arrest on human HepG2 cells assessed as accumulation at G1 phase at 50 uM after 48 hrs by propidium iodide staining based flow cytometry (reference value: 55.0 +/- 4.8%); assay type: functional
# [3] = system: BJ; assay: Antiproliferative activity against human BJ cells assessed as inhibition of cell proliferation after 72 hrs by MTT assay; assay type: cell-based; details: 72 h
# Summary of the method: (§1)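 Cells grown as monolayers in DMEM with 10% FBS, 2 mM L-glutamine, penicillin/streptomycin, 37 °C, 5% CO2. Seeded at 5000/well on day 0. Compounds added after 24 h as five serial dilutions (0,01 to 100 µM), DMSO ≤0.1%, then 72 h. MTT read-out converted to percentage growth. IC50 by linear regression; quadruplicates in three experiments.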
# [4] = system: HepG2; assay: Antiproliferative activity against human HepG2 cells assessed as inhibition of cell proliferation after 72 hrs by MTT assay; assay type: functional, cell-based; summary of the method: as §1
# [5] = system: HepG2; assay: Induction of cell cycle arrest on human HepG2 cells assessed as accumulation at G2/M phase at 20 uM after 48 hrs by propidium iodide staining based flow cytometry (reference value: 45.0 +/- 4.8%); assay type: functional
# [6] = system: HepG2; assay: Induction of cell cycle arrest on human HepG2 cells assessed as accumulation at G2/M phase at 20 uM after 24 hrs by propidium iodide staining based flow cytometry (reference value: 31.7 +/- 1.9%); assay type: functional
# [7] = system: MCF7; assay: Antiproliferative activity against human MCF7 cells assessed as inhibition of cell proliferation after 72 hrs by MTT assay; assay type: functional, cell-based; summary of the method: as §1
# [8] = system: HepG2; assay: Induction of cell cycle arrest on human HepG2 cells assessed as accumulation at S phase at 20 uM after 24 hrs by propidium iodide staining based flow cytometry (reference value: 8.6 +/- 2.8%); assay type: functional
# [9] = system: SW-620; assay: (§2) Antiproliferative activity against human SW620 cells assessed as inhibition of cell proliferation after 72 hrs by MTT assay; assay type: functional, cell-based; summary of the method: as §1
# [10] = as §2; assay type: functional, cell-based, SW-620; details: Homo sapiens, SW-620, 72 h; summary of the method: as §1
# [11] = system: HepG2; assay: Induction of cell cycle arrest on human HepG2 cells assessed as accumulation at G1 phase at 20 uM after 24 hrs by propidium iodide staining based flow cytometry (reference value: 59.7 +/- 0.9%); assay type: functional
# [12] = system: HepG2; assay: Induction of cell cycle arrest on human HepG2 cells assessed as accumulation at subG1 phase at 50 uM after 48 hrs by propidium iodide staining based flow cytometry (reference value: 2.8 +/- 0.3%); assay type: functional
# Summary of the method: (§3)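 HepG2 or SW620 cells were seeded at 25000 per well. After 24 h they were treated, then harvested 24 or 48 h later. Attached cells were trypsinized, pooled with floating cells, PBS-washed and fixed in 70% ethanol. Cells were stained with PI 1 µg/mL plus RNase A 0.2 µg/mL, and 10 000 events were acquired by flow cytometry. Phase percentages come from DNA histograms, in duplicate, with ANOVA at p < 0.05.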
# [13] = target: T1, DNA topoisomerase 1 (Homo sapiens) (UniProt P11387); assay: Inhibition of human topoisomerase 1 assessed as topoisomerase poison activity by measuring generation of open circular DNA using supercoiled pUC19 DNA at 5 to 50 uM by agarose gel electrophoresis
# T1 sequence (whole entry): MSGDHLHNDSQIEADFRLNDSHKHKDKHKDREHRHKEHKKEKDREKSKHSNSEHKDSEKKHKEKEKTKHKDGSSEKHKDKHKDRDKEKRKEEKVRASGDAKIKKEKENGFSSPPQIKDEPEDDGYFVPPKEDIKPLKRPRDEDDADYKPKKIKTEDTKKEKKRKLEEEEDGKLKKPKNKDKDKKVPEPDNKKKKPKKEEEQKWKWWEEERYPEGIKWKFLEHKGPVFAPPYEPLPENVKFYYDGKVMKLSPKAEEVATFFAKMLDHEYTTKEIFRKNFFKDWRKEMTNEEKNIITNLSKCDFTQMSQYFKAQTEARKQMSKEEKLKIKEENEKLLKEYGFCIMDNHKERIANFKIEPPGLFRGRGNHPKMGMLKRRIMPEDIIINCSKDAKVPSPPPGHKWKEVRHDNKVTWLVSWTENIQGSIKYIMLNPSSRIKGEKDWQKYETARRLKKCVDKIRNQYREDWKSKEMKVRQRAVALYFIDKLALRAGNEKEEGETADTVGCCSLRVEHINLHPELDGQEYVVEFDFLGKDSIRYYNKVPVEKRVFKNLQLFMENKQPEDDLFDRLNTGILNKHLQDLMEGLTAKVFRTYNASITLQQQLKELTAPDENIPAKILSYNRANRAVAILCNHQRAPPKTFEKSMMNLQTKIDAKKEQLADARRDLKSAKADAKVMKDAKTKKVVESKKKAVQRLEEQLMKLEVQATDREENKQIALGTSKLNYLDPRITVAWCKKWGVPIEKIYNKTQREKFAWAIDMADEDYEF
# Summary of the method: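 Supercoiled pUC19 plasmid was incubated with human topoisomerase I and graded compound concentrations. Reactions were stopped with SDS and proteinase K. DNA forms were resolved on 1% agarose in TBE (2 h, 120 V), post-stained with ethidium bromide and photographed under UV. Poisoning was read as appearance of nicked DNA, with camptothecin as the positive control.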
# [14] = system: HepG2; assay: Induction of cell cycle arrest on human HepG2 cells assessed as accumulation at subG1 phase at 20 uM after 48 hrs by propidium iodide staining based flow cytometry (reference value: 2.8 +/- 0.3%); assay type: functional; summary of the method: as §3
# [15] = system: HepG2; assay: Induction of cell cycle arrest on human HepG2 cells assessed as accumulation at G1 phase at 20 uM after 48 hrs by propidium iodide staining based flow cytometry (reference value: 55.0 +/- 4.8%); assay type: functional
# [16] = system: HepG2; assay: Induction of cell cycle arrest on human HepG2 cells assessed as accumulation at S phase at 50 uM after 24 hrs by propidium iodide staining based flow cytometry (reference value: 8.6 +/- 2.8%); assay type: functional; summary of the method: as §3
# [17] = system: HepG2; assay: Induction of apoptosis in human HepG2 cells assessed as apoptotic bodies at 25 uM after 24 hrs by Annexin V-Fluos staining based fluorescent microscopy; assay type: functional, cell-based
# Summary of the method: (§4)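 Cells seeded on chamber slides at 4000 per well and treated 24 h (HepG2 at 25 or 50 µM; SW620 at 50 µM). Incubated 15 min with Annexin V-Fluos reagent plus propidium iodide, washed in PBS, and examined by fluorescence microscopy for morphology and labelling.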
# [18] = system: HepG2; assay: Induction of cell cycle arrest on human HepG2 cells assessed as accumulation at S phase at 20 uM after 48 hrs by propidium iodide staining based flow cytometry (reference value: 0 +/- 0%); assay type: functional; summary of the method: as §3
# [19] = system: HepG2; assay: Induction of apoptosis in human HepG2 cells assessed as induction of cytoplasmic shrinkage at 25 uM after 24 hrs by Annexin V-Fluos staining based fluorescent microscopy; assay type: functional, cell-based; summary of the method: as §4
# [20] = system: HepG2; assay: Induction of cell cycle arrest on human HepG2 cells assessed as accumulation at G2/M phase at 50 uM after 48 hrs by propidium iodide staining based flow cytometry (reference value: 45.0 +/- 4.8%); assay type: functional
# [21] = system: HepG2; assay: Induction of cell cycle arrest on human HepG2 cells assessed as accumulation at G2/M phase at 50 uM after 24 hrs by propidium iodide staining based flow cytometry (reference value: 31.7 +/- 1.9%); assay type: functional
# [22] = system: HepG2; assay: Induction of cell cycle arrest on human HepG2 cells assessed as accumulation at subG1 phase at 50 uM after 24 hrs by propidium iodide staining based flow cytometry (reference value: 3.1 +/- 0.9%); assay type: functional; summary of the method: as §3
# [23] = system: HepG2; assay: Induction of cell cycle arrest on human HepG2 cells assessed as accumulation at G1 phase at 50 uM after 24 hrs by propidium iodide staining based flow cytometry (reference value: 59.7 +/- 0.9%); assay type: functional
# [24] = system: HeLa; assay: Antiproliferative activity against human HeLa cells assessed as inhibition of cell proliferation after 72 hrs by MTT assay; assay type: functional, cell-based; summary of the method: as §1
# [25] = system: HepG2; assay: Induction of cell cycle arrest on human HepG2 cells assessed as accumulation at subG1 phase at 20 uM after 24 hrs by propidium iodide staining based flow cytometry (reference value: 3.1 +/- 0.9%); assay type: functional; summary of the method: as §3
# [26] = system: HepG2; assay: Induction of cell cycle arrest on human HepG2 cells assessed as accumulation at S phase at 50 uM after 48 hrs by propidium iodide staining based flow cytometry (reference value: 0 +/- 0%); assay type: functional; summary of the method: as §3
smiles,measurement,setting,value
O=[N+]([O-])c1ccc(/N=C2\c3ccccc3CN2c2ccc([N+](=O)[O-])cc2)cc1,Activity,[1],inactive
same,Activity,[2],59.7%
same,IC50,"[3]; Homo sapiens, BJ",75.3 µM
same,inhibition (INH),"[3]; human, bj",Dose-dependent effect
same,inhibition,[4],Dose-dependent effect
same,IC50,"[4]; HepG2, 72 h",9.65 µM
same,Activity,[5],44.9%
same,Activity,[6],15.6%
same,inhibition,[7],Dose-dependent effect
same,IC50,"[7]; Homo sapiens, MCF7, 72 h",8.14 µM
same,Activity,[8],25.6%
same,inhibition,[9],Dose-dependent effect
same,IC50,[10],33.4 µM
same,Activity,[11],58.8%
same,Activity,[12],4.3%
same,inhibition,[13],inactive
same,Activity,[14],4.4%
same,Activity,[15],53.7%
same,Activity,[16],27.6%
same,Activity,[17],Active
same,Activity,[18],1.3%
same,Activity,[19],Active
same,Activity,[20],39.4%
same,Activity,[21],17.4%
same,Activity,[22],8.3%
same,Activity,[23],55%
same,inhibition,[24],Dose-dependent effect
same,IC50,"[24]; Homo sapiens, HeLa, 72 h",7.69 µM
same,Activity,[25],6.6%
same,Activity,[26],0.8%
